# Legend:
# Type in all cases: functional
# [1] = test system: Escherichia coli; assay: Antibacterial activity against wild-type Escherichia coli BW25113 after 20 hrs by Etest method; settings: BW25113, 20 h
# Method in brief: (§1)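 MICs by Etest strips on Mueller-Hinton plates, following the manufacturer's specifications. Cells came from overnight liquid cultures in LB at 37°C with agitation. Plates were read after 20 h at 37°C. Antibiotics tested were cefoxitin, norfloxacin, chloramphenicol and minocycline.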
# [2] = test system: Escherichia coli; assay: Antibacterial activity against MarA-deficient Escherichia coli CR2000 after 20 hrs by Etest method; settings: CR2000, 20 h
# Method in brief: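 Overnight LB-grown cultures (37°C, agitation) of the ΔmarRA strain (BW25113 background) tested on Mueller-Hinton plates with Etest strips per manufacturer's instructions. MIC read after 20 h at 37°C.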
# [3] = test system: Escherichia coli; assay: Antibacterial activity against MarA-overexpressing Escherichia coli CR1000 after 20 hrs by Etest method; settings: CR1000, 20 h; method in brief: as §1
# [4] = test system: Escherichia coli; assay: Ratio of MIC for marA-overproducing Escherichia coli CR1000 to MIC for MarA-deficient Escherichia coli CR2000
# Method in brief: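 MICs measured by Etest on Mueller-Hinton plates, read after 20 h at 37°C, for the ΔmarR strain (constitutive chromosomal marA overexpression) and the ΔmarRA strain (BW25113 background), both grown overnight in LB at 37°C. MarA-mediated MDR expressed as the ΔmarR/ΔmarRA MIC ratio.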
# [5] = test system: Escherichia coli; assay: Antibacterial activity against marA-overproducing Escherichia coli CR1000 harboring inactivated cspGp gene assessed as MarA-mediated multidrug resistance level by measuring fold change in MIC relative to MarA-deficient Escherichia coli CR2000
# Method in brief: (§2)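 Each inactivated gene was transferred into both the ΔmarR (CR1000) and the ΔmarRA (CR2000) BW25113 backgrounds. Each derivative was grown overnight in LB and tested by Etest on Mueller-Hinton plates, read after 20 h at 37°C, against cefoxitin, norfloxacin, chloramphenicol and minocycline. The MarA-mediated level compares the MIC in the ΔmarR derivative with the MIC in the matching ΔmarRA derivative.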
# [6] = test system: Escherichia coli; assay: Antibacterial activity against marA-overproducing Escherichia coli CR1000 harboring inactivated ompR gene assessed as MarA-mediated multidrug resistance level by measuring fold change in MIC relative to MarA-deficient Escherichia coli CR2000; method in brief: as §2
# [7] = test system: Escherichia coli; assay: Antibacterial activity against marA-overproducing Escherichia coli CR1000 harboring inactivated appA gene assessed as MarA-mediated multidrug resistance level by measuring fold change in MIC relative to MarA-deficient Escherichia coli CR2000; method in brief: as §2
# [8] = test system: Escherichia coli; assay: Antibacterial activity against marA-overproducing Escherichia coli CR1000 harboring inactivated degP gene assessed as MarA-mediated multidrug resistance level by measuring fold change in MIC relative to MarA-deficient Escherichia coli CR2000; method in brief: as §2
# [9] = test system: Escherichia coli; assay: Antibacterial activity against marA-overproducing Escherichia coli CR1000 harboring inactivated maoC gene assessed as MarA-mediated multidrug resistance level by measuring fold change in MIC relative to MarA-deficient Escherichia coli CR2000; method in brief: as §2
# [10] = test system: Escherichia coli; assay: Antibacterial activity against marA-overproducing Escherichia coli CR1000 harboring inactivated metL gene assessed as MarA-mediated multidrug resistance level by measuring fold change in MIC relative to MarA-deficient Escherichia coli CR2000; method in brief: as §2
# [11] = test system: Escherichia coli; assay: Antibacterial activity against marA-overproducing Escherichia coli CR1000 harboring inactivated recD gene assessed as MarA-mediated multidrug resistance level by measuring fold change in MIC relative to MarA-deficient Escherichia coli CR2000; method in brief: as §2
# [12] = test system: Escherichia coli; assay: Antibacterial activity against marA-overproducing Escherichia coli CR1000 harboring inactivated treC gene assessed as MarA-mediated multidrug resistance level by measuring fold change in MIC relative to MarA-deficient Escherichia coli CR2000; method in brief: as §2
# [13] = test system: Escherichia coli; assay: Antibacterial activity against marA-overproducing Escherichia coli CR1000 harboring inactivated ynfE gene assessed as MarA-mediated multidrug resistance level by measuring fold change in MIC relative to MarA-deficient Escherichia coli CR2000; method in brief: as §2
# [14] = test system: Escherichia coli; assay: Antibacterial activity against marA-overproducing Escherichia coli CR1000 harboring inactivated mhpT gene assessed as MarA-mediated multidrug resistance level by measuring fold change in MIC relative to MarA-deficient Escherichia coli CR2000; method in brief: as §2
# [15] = test system: Escherichia coli; assay: Antibacterial activity against marA-overproducing Escherichia coli CR1000 harboring inactivated nikD gene assessed as MarA-mediated multidrug resistance level by measuring fold change in MIC relative to MarA-deficient Escherichia coli CR2000; method in brief: as §2
# [16] = test system: Escherichia coli; assay: Antibacterial activity against marA-overproducing Escherichia coli CR1000 harboring inactivated alx gene assessed as MarA-mediated multidrug resistance level by measuring fold change in MIC relative to MarA-deficient Escherichia coli CR2000; method in brief: as §2
# [17] = test system: Escherichia coli; assay: Antibacterial activity against marA-overproducing Escherichia coli CR1000 harboring inactivated metV gene assessed as MarA-mediated multidrug resistance level by measuring fold change in MIC relative to MarA-deficient Escherichia coli CR2000; method in brief: as §2
# [18] = test system: Escherichia coli; assay: Antibacterial activity against marA-overproducing Escherichia coli CR1000 harboring inactivated yfdG gene assessed as MarA-mediated multidrug resistance level by measuring fold change in MIC relative to MarA-deficient Escherichia coli CR2000; method in brief: as §2
# [19] = test system: Escherichia coli; assay: Antibacterial activity against marA-overproducing Escherichia coli CR1000 harboring inactivated yibLp gene assessed as MarA-mediated multidrug resistance level by measuring fold change in MIC relative to MarA-deficient Escherichia coli CR2000; method in brief: as §2
# [20] = test system: Escherichia coli; assay: Antibacterial activity against marA-overproducing Escherichia coli CR1000 harboring inactivated yniDp gene assessed as MarA-mediated multidrug resistance level by measuring fold change in MIC relative to MarA-deficient Escherichia coli CR2000; method in brief: as §2
# [21] = test system: Escherichia coli; assay: Antibacterial activity against marA-overproducing Escherichia coli CR1000 harboring inactivated hns gene assessed as MarA-mediated multidrug resistance level by measuring fold decrease in MIC relative to MarA-deficient Escherichia coli CR2000; parameters: scale not given: the % may be the effect or the level left; method in brief: as §2
# [22] = test system: Escherichia coli; assay: Antibacterial activity against marA-overproducing Escherichia coli CR1000 harboring inactivated cyaA gene assessed as MarA-mediated multidrug resistance level by measuring fold decrease in MIC relative to MarA-deficient Escherichia coli CR2000; parameters: scale not given: the % may be the effect or the level left; method in brief: as §2
# [23] = test system: Escherichia coli; assay: Antibacterial activity against marA-overproducing Escherichia coli CR1000 harboring inactivated pcnB gene assessed as MarA-mediated multidrug resistance level by measuring fold decrease in MIC relative to MarA-deficient Escherichia coli CR2000; parameters: scale not given: the % may be the effect or the level left; method in brief: as §2
# [24] = test system: Escherichia coli; assay: Antibacterial activity against marA-overproducing Escherichia coli CR1000 harboring inactivated acrA gene assessed as MarA-mediated multidrug resistance level by measuring fold decrease in MIC relative to MarA-deficient Escherichia coli CR2000; parameters: scale not given: the % may be the effect or the level left; method in brief: as §2
# [25] = test system: Escherichia coli; assay: Antibacterial activity against marA-overproducing Escherichia coli CR1000 harboring inactivated acrB gene assessed as MarA-mediated multidrug resistance level by measuring fold decrease in MIC relative to MarA-deficient Escherichia coli CR2000; parameters: scale not given: the % may be the effect or the level left; method in brief: as §2
# [26] = test system: Escherichia coli; assay: Antibacterial activity against marA-overproducing Escherichia coli CR1000 harboring inactivated tolC gene assessed as MarA-mediated multidrug resistance level by measuring fold decrease in MIC relative to MarA-deficient Escherichia coli CR2000; parameters: scale not given: the % may be the effect or the level left; method in brief: as §2
# [27] = test system: Escherichia coli; assay: Antibacterial activity against marA-overproducing Escherichia coli CR1000 harboring inactivated damX gene assessed as MarA-mediated multidrug resistance level by measuring fold decrease in MIC relative to MarA-deficient Escherichia coli CR2000; parameters: scale not given: the % may be the effect or the level left; method in brief: as §2
# [28] = test system: Escherichia coli; assay: Antibacterial activity against marA-overproducing Escherichia coli CR1000 harboring inactivated crp gene assessed as MarA-mediated multidrug resistance level by measuring fold change in MIC relative to MarA-deficient Escherichia coli CR2000; method in brief: as §2
SMILES,MIC [1] [µg/mL],MIC [2] [µg/mL],MIC [3] [µg/mL],Ratio [4],Activity [5] [%],Activity [6] [%],Activity [7] [%],Activity [8] [%],Activity [9] [%],Activity [10] [%],Activity [11] [%],Activity [12] [%],Activity [13] [%],Activity [14] [%],Activity [15] [%],Activity [17] [%],Activity [18] [%],Activity [19] [%],Activity [20] [%],Activity [21] [%],further results
CN(C)c1ccc(O)c2c1C[C@H]1C[C@H]3[C@H](N(C)C)C(O)=C(C(N)=O)C(=O)[C@@]3(O)C(O)=C1C2=O [MINOCYCLINE],3.3,2.4,4.9,2,75,100,100,100,40,100,65,100,100,100,125,65,65,100,50,35,Activity [16]: 65%; Activity [22]: 32%; Activity [23]: 30%; Activity [24]: 40%; Activity [25]: 40%; Activity [26]: 40%; Activity [27]: 30%; Activity [28]: 38%
O=C(N[C@H](CO)[C@H](O)c1ccc([N+](=O)[O-])cc1)C(Cl)Cl [CHLORAMPHENICOL],10.7,8.1,23.9,3,93,93,93,50,75,100,50,85,93,100,50,75,93,50,125,20,Activity [16]: 100%; Activity [22]: 46%; Activity [23]: 33%; Activity [24]: 8%; Activity [25]: 8%; Activity [26]: 0%; Activity [27]: 50%; Activity [28]: 29%
CCn1cc(C(=O)O)c(=O)c2cc(F)c(N3CCNCC3)cc21 [NORFLOXACIN],0.09,0.07,0.21,3.1,91,77,84,91,61,91,77,46,68,91,68,91,91,68,77,23,Activity [16]: 68%; Activity [22]: 41%; Activity [23]: 23%; Activity [24]: 0%; Activity [25]: 9%; Activity [26]: 0%; Activity [27]: 46%; Activity [28]: 33%
CO[C@@]1(NC(=O)Cc2cccs2)C(=O)N2C(C(=O)O)=C(COC(N)=O)CS[C@@H]21 [CEFOXITIN],4,3.2,10.6,3.3,54,67,68,94,100,120,80,94,94,68,68,74,68,68,94,19,Activity [22]: 43%; Activity [23]: 10%; Activity [24]: 16%; Activity [25]: 6%; Activity [26]: 0%; Activity [27]: 40%; Activity [28]: 21%
